pEC50, pIC50: −log10 of the molar value. Calls of active or inactive are those of the source. No cut-off for these calls is given here.

Broadly, the pEC50 is the EC50 on a negative log10 scale, so that one unit is a factor of ten. Higher therefore signals a low EC50. Usually pIC50 stands for the negative decadic logarithm of the IC50, by convention in mol/L. A low value points to a large IC50.

For series [1], the system named is HepG2. Briefly: Induction of ARE in human HepG2 cells by luciferase assay. In kind it is functional, cell-based. Put shortly: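 Stably transfected HepG2 cells carrying an ARE-luciferase reporter. EC50 is the concentration giving activation halfway between the DMSO-control baseline and the maximum response at 20 µg/mL.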
Series [2] addresses Prostaglandin G/H synthase 1 (Homo sapiens) (UniProt P23219). Nature of the series: Inhibition of COX1. Put shortly: (§1)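 COX-1 and COX-2 activity read out as PGE2 production. Indomethacin served as the positive control.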
In series [3] the test system is HepG2. Briefly: Cytotoxicity against human HepG2 cells. In kind it is cell-based.
The subject of series [4] is HepG2. Briefly: Inhibition of TPA-induced NF-kappaB activation in human HepG2 cells by luciferase assay. In kind it is functional, cell-based. Put shortly: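 NFκB-luciferase reporter construct activated with TPA (phorbol ester). IC50 is the concentration that reduces TPA-activated NFκB luciferase activity by 50%.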
Series [5] has as its target T1, Prostaglandin G/H synthase 2 (Homo sapiens, UniProt P35354).
T1 sequence (P35354 whole entry): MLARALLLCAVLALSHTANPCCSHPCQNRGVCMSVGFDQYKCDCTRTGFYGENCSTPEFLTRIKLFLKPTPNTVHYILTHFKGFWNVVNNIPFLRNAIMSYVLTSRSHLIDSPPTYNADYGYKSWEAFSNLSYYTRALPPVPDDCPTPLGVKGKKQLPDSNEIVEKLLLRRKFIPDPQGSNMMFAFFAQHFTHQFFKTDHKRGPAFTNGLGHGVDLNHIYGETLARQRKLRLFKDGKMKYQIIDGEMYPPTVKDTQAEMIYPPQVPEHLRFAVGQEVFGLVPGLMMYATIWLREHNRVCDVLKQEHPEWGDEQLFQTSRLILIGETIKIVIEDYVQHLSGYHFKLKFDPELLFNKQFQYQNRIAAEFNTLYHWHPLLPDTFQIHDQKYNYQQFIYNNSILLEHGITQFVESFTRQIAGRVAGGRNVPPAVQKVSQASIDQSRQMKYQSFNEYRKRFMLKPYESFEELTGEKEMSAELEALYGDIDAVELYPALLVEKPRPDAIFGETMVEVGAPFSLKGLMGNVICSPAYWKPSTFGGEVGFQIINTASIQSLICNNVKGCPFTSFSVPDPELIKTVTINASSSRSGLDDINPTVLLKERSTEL
Briefly: (§2) Inhibition of COX2. The method in brief:
as §1

Series [6] deals with T2, Prostaglandin G/H synthase 2 (Homo sapiens) (UniProt P35354).
T2 sequence (whole entry): T1 sequence (P35354 whole entry)
Described as §2. Put shortly:
as §1

Prostaglandin G/H synthase 1 (Homo sapiens), sequence (P23219 whole entry): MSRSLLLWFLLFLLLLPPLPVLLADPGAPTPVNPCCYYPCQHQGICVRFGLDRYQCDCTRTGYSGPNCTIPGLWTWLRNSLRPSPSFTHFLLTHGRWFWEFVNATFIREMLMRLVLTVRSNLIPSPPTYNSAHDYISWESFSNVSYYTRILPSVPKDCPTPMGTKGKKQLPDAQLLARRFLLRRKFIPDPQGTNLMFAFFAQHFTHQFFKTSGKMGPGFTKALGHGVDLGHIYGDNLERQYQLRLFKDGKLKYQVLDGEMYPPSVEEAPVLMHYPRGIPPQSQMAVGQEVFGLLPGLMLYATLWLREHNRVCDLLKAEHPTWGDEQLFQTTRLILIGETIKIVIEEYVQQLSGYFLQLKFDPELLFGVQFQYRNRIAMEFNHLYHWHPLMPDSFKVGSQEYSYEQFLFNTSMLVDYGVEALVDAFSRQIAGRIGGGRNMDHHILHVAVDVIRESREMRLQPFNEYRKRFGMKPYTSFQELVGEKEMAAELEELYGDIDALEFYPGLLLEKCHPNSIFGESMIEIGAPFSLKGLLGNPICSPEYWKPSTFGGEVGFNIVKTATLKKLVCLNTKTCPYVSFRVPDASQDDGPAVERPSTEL

In the series on HepG2 [1], `O=c1cc(-c2ccc(Br)cc2)oc2ccccc12` had a pEC50 of 4.52.
The same measure, in the same setting: with `O=c1cc(-c2ccccc2)oc2ccc3ccccc3c12` [BETA-NAPHTHOFLAVONE] the figure was 5.10.
For `CCCCCCCCCCCCCCCCCC(=O)O[C@H]1C[C@@H](O)[C@]2(C)[C@H]3CC[C@@H]4[C@@H]([C@@](C)(O)CCC=C(C)C)CC[C@@]4(C)[C@]3(C)CC[C@H]2C1(C)C` [BRUGUIERIN A], the outcome in series [2] was inactive. Further, the Activity result in the series with HepG2 [3] is “Non-toxic”. Further, the pEC50 in the series on HepG2 [1] was 5.11. In addition, the pIC50 in the series with HepG2 [4] is 5.85; in series [5], 6.43.
Turning to `CCCCCCCCCCCCCCCCCC(=O)O[C@H]1CC[C@]2(C)[C@H]3[C@H](O)C[C@@H]4[C@@H]([C@@](C)(O)CCC=C(C)C)CC[C@@]4(C)[C@]3(C)CC[C@H]2C1(C)C` [BRUGUIERIN B], the result in series [2] and in series [6] was inactive. The Activity entry with HepG2 [3] was “Non-toxic”. For the same compound, the pEC50 in the series on HepG2 [1] was 5.03.
Consider `CCCCCCCCCCCCCCCCCC(=O)O[C@H]1C[C@@H](O)[C@]2(C)[C@H]3CC[C@@H]4[C@@H]([C@@](C)(O)C/C=C/C(C)(C)OO)CC[C@@]4(C)[C@]3(C)CC[C@H]2C1(C)C` [BRUGUIERIN C], for which the outcome in series [2] and in series [6] was inactive. Also, the Activity result in the series with HepG2 [3] was “Non-toxic”. Also, the pEC50 with HepG2 [1] was 4.80.
Compound `C[S+]([O-])CCCCN=C=S` (stereo unspecified) [SULFORAPHANE] gave a pEC50 in the series with HepG2 [1] of 5.40.

For the origin of these results see ChEMBL document CHEMBL1157298, “Bioactive dammarane triterpenes from the mangrove plant Bruguiera gymnorrhiza” (J Nat Prod, 2006).
